Assay outcomes as filed in PubChem.
An excerpt weighted towards active compounds, which were near 3.1% of everything screened.
DENV2 CPE rescue – inhibitors of DENV2 cytopathic effect, primary screen, cell-based, plate reader, single concentration; DENV2-infected cells, cytopathic effect rescue; CPE inhibition, % at 9.99 µM; AID 651640, 2012; hit rate 1.7% among 350,000; in the data active = CPE inhibition above about 20%, passing the limit was not always enough; inconclusive = no clear call, values can overlap the other calls; tested in BHK-21 cells;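 note: 0% = median of neutral control wells and 100% = median of positive control wells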
Ecoli rRNA inh – reduced GFP signal of wild-type E. coli, primary screen, bacterial rRNA inhibitor project, GFP/RFP fluorescence, OD600, single point; E. coli WT GFP vs humanized-ribosome RFP mutants, 24 h; hits give low values; DMSO median 0, no signal -100; GFP signal change (wild-type ribosome), % (no concentration beside the values); hit rate 1.6% among 350,000;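 active = significant combined selectivity score with lowered wild-type GFP, culture density cut under 30%, mutant RFP and density less affected; inactive = any of these conditions unmet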
Cneo AK release – Cryptococcus neoformans cell lysis inducers, primary screen, AK release luminescence, single concentration. C. neoformans lysis, adenylate kinase release luminescence, 4 h; normalised: neutral wells 0, clomiphene wells 100. lysis activity, % at 15 µM. hit rate 0.2% among 360,000;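 active = mean lysis activity across replicates of at least 80%, whatever share of replicates individually reach that level; inactive = mean lysis activity below 80%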
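Material – Cryptococcus neoformans yeast cells · Quantity – 5 × 10^6 yeast cells/mL · Buffer or medium – YPD medium · Compound – single dose · Timing – 4 h static compound exposure, 37 °C, read 1 h post-reagent · Signal – adenylate kinase release luminescence · Read-out basis – lysis from increased AK signal · Benchmarks – Clomiphene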
miR122 inh – miR-122 Renilla sensor signal increase in Huh7, primary screen, miR-122 inhibitor project, cell-based, single point, plate reader. activation (reporter increase), % at 12.5 µM. Huh7 miR-122 Renilla luciferase sensor, 48 h; neutral wells = 0, positive control = 100. AID 602342, 2012. hit rate 0.3% among 340,000;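 active = mean replicate activation score at least 90 and every replicate individually at or above 90; inconclusive = only one of the two criteria met; inactive = neither criterion met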;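 note: higher luciferase means less miR-122 activity so hits act as miR-122 inhibitors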
E-selectin induc – E-selectin induction in HUVECs, primary screen, imaging, HUVEC, immunofluorescence imaging, single point | normalized: neutral wells 0, TNF-alpha wells 100 | hit rate 0.37% among 260,000 | activation, % at 7.58 µM | P16581 | AID 686992, 2013;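 active = mean E-selectin-positive cell signal at least 10% of the positive control, reached in at least 60% of replicates, without over 20% cell loss; inconclusive = no rule given, readout overlaps actives, possibly toxicity-flagged; inactive = the rest, including those meeting only one limit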
Target sequence (P16581 whole entry, looked up): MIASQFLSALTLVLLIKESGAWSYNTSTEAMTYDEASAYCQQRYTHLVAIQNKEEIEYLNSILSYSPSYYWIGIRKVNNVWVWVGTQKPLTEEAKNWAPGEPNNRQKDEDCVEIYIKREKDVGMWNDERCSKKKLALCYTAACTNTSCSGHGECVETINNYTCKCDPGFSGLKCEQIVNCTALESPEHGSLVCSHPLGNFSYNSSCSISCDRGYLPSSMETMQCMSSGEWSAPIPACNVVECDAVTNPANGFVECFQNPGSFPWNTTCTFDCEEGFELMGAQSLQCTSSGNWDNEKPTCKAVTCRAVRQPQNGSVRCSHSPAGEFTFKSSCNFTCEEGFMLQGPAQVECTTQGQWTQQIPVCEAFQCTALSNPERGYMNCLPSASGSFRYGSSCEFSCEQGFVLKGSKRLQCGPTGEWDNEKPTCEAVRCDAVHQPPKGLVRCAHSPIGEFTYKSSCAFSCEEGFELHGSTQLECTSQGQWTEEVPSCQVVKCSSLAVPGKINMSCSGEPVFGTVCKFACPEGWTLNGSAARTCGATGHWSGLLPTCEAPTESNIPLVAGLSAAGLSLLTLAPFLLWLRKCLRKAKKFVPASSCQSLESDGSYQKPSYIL
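assay system = HUVEC, human umbilical vein endothelial cells | input = 3,000 HUVEC seeded per well | medium = EGM-2 growth medium on 0.1% gelatin-coated wells | dosing = one compound dose added by pin transfer | signal = immunofluorescence imaging | read-out basis = % PE-positive cells | control set = TNF-alpha, DMSO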
An asterisk follows results filed as active; [ ] = dose if it differs, or a comment.

`CCCN(C)C[C@H]1OCCCC[C@H](C)Oc2ccc(NC(=O)c3ccncc3)cc2C(=O)N([C@H](C)CO)C[C@H]1C` gave Ecoli rRNA inh 3, miR122 inh -3[16.7 µM] and E-selectin induc 2.
CCOC(=O)C1=C(C)NC2=C(C(=O)c3ccccc32)C1c1cccc2ccccc12 (centres undefined) was read as DENV2 CPE rescue -4, Ecoli rRNA inh -19*, Cneo AK release -1, miR122 inh 15 and E-selectin induc 7.
`CCC(=O)N1CC2(C1)[C@H](c1ccc(-c3ccc(F)cc3)cc1)[C@@H](CO)N2S(C)(=O)=O` gave DENV2 CPE rescue 0, Ecoli rRNA inh 1 and E-selectin induc 0.
Screening CCOC(=O)[C@]12CCC=C1N(CCC1=CCCCC1)C(=O)[C@H](CC(=O)NCCCCc1ccccc1)C2 returned DENV2 CPE rescue 85* and Ecoli rRNA inh -1.
N#Cc1cc(Br)ccc1N=C1CCCN1c1ccccc1 was read as DENV2 CPE rescue 24*, Ecoli rRNA inh 15, Cneo AK release -1 and miR122 inh 0.
For COC(=O)C1=C(C)Nc2nc(-c3ccccc3)nn2C1c1ccc(C)o1 (centres undefined) the results were DENV2 CPE rescue -4, Ecoli rRNA inh -22*, Cneo AK release -2, miR122 inh 5 and E-selectin induc 0.
N#CC1(NC(=O)CSc2ccccn2)CCCCC1 was read as DENV2 CPE rescue 111*, Ecoli rRNA inh 5, miR122 inh -1 and E-selectin induc 1.
`O=C(Nc1ccc2c(c1)[C@H]1C[C@H](CC(=O)N3CCOCC3)O[C@H](CO)[C@H]1O2)c1cccnc1` gave DENV2 CPE rescue 18, Ecoli rRNA inh -1, Cneo AK release -5, miR122 inh -1[16.7 µM] and E-selectin induc 0.
Screening Brc1ccc(-c2csc(N/N=C/c3ccco3)n2)cc1 returned Ecoli rRNA inh -38*, Cneo AK release 0 and miR122 inh 1.
For C[C@@H]1CN([C@@H](C)CO)C(=O)c2cc(C3=CCCC3)cnc2O[C@H]1CN(C)C(=O)Nc1ccccc1 the results were DENV2 CPE rescue 4, Ecoli rRNA inh 2 and E-selectin induc 0.
Screening CN1CC(c2ccccc2Cl)C2(COc3ccccc3C2=O)C12C(=O)Nc1ccccc12 (centres undefined) returned Cneo AK release 44 and miR122 inh 117*.
For CCCC(=O)Nc1ccc2c(c1)C(=O)N(C)[C@H]1CC[C@@H](CC(=O)NCc3ccccc3F)O[C@@H]1CO2 the results were DENV2 CPE rescue 4, Ecoli rRNA inh 0, Cneo AK release -2, miR122 inh 21[16.7 µM] and E-selectin induc 0.
For C[C@@H]1CN([C@@H](C)CO)C(=O)c2cc(NC(=O)Nc3cccc4ccccc34)ccc2O[C@@H](C)CCCCO[C@@H]1CN(C)CC1CCCCC1 the results were DENV2 CPE rescue -3, Ecoli rRNA inh -4, Cneo AK release -2, miR122 inh -34[16.7 µM] and E-selectin induc 0.
`O=C(N[C@@H]1CC[C@H](CCNS(=O)(=O)c2ccc(Cl)cc2)O[C@H]1CO)c1ccccn1` gave DENV2 CPE rescue 0, Ecoli rRNA inh 2, Cneo AK release 55, miR122 inh 5[16.7 µM] and E-selectin induc 0.
CC=Cc1ccc2n(c1=O)C[C@H]1[C@H](CO)[C@@H](C(=O)N[C@@H](C)c3ccccc3)[C@@H]2N1Cc1ccccc1 (mixture of isomers) was read as DENV2 CPE rescue -1, Ecoli rRNA inh -3 and E-selectin induc 0.
`COc1ccc([C@H]2C[C@H](O)[C@@H](n3cc(COC(=O)c4ccccc4)nn3)CN2CC2CCCCC2)cc1` gave DENV2 CPE rescue 20*, Ecoli rRNA inh 9, Cneo AK release -2, miR122 inh -6 and E-selectin induc 0.
Screening ClCCCc1cn(C[C@H]2CC[C@@H]([C@@H]3CC[C@H](Cn4cc(CCCCl)nn4)O3)O2)nn1 returned DENV2 CPE rescue 22*, Ecoli rRNA inh 4, Cneo AK release 2, miR122 inh 7 and E-selectin induc 0.
COc1ccc(-c2cnc3c(c2)C(=O)N([C@H](C)CO)C[C@H](C)[C@H](CN(C)S(=O)(=O)c2ccc(OC)cc2)O3)cc1 was read as Ecoli rRNA inh 2, miR122 inh 6[16.7 µM] and E-selectin induc 0.
Screening O=C(Nc1nc2ccc(F)cc2s1)c1ccc([N+](=O)[O-])o1 returned DENV2 CPE rescue -4, Ecoli rRNA inh -26*, Cneo AK release 0, miR122 inh -12 and E-selectin induc 0.
C[C@H]1CN([C@@H](C)CO)C(=O)c2cc(NC(=O)Cc3ccccc3)ccc2O[C@@H]1CN(C)S(=O)(=O)c1ccc(Cl)cc1 was read as DENV2 CPE rescue -6, Ecoli rRNA inh 0, Cneo AK release 49, miR122 inh 1[16.7 µM] and E-selectin induc -12.
For Cc1ccc(S(=O)(=O)N(c2nc(NC(C)C)nc(NC(C)C)n2)n2cnnc2)cc1 the results were DENV2 CPE rescue 24*, Ecoli rRNA inh -6, Cneo AK release -5 and miR122 inh -2.
For CNc1ccccc1C(C)(C)c1cc(-c2cccc([N+](=O)[O-])c2)no1 the results were DENV2 CPE rescue 6, Ecoli rRNA inh -7, Cneo AK release 0 and miR122 inh -2.
`CCc1cccc(CC)c1NC(=O)COC(=O)C1(c2ccc(Cl)cc2)CCCC1` gave Cneo AK release 3 and miR122 inh 113*.
COCC(=O)NC[C@@H]1[C@@H](c2ccc(C3=CCCC3)cc2)[C@@H](CO)N1C(=O)C1CC1 was read as DENV2 CPE rescue 25*, Ecoli rRNA inh -3, Cneo AK release -4, miR122 inh 50[16.7 µM] and E-selectin induc 0.
CCCC(=O)N1CC2(C1)CN(C(=O)C1CCCCC1)[C@H](CO)c1[nH]c3cc(OC)ccc3c12 was read as DENV2 CPE rescue 7, Ecoli rRNA inh -1 and E-selectin induc 0.
COCC#Cc1ccc([C@H]2[C@H]3CN(S(=O)(=O)c4ccc(OC)cc4)CCCCN3[C@H]2CO)cc1 was read as DENV2 CPE rescue 45*, Ecoli rRNA inh -3, Cneo AK release -2, miR122 inh 3[16.7 µM] and E-selectin induc 0.
For C/C=C/c1ccc2c(c1)O[C@@H](CN(C)C(=O)Nc1ccc(C(F)(F)F)cc1)[C@H](C)CN([C@H](C)CO)S2(=O)=O the results were DENV2 CPE rescue -1, Ecoli rRNA inh 0, Cneo AK release -1, miR122 inh 2[16.7 µM] and E-selectin induc 0.
O=C(NCc1ccccc1)C1CCN(S(=O)(=O)c2cc([N+](=O)[O-])ccc2Cl)CC1 was read as DENV2 CPE rescue 2 and Ecoli rRNA inh 0.
Screening CNC(=O)C[C@H]1CC[C@@H]2[C@H](COc3ccc(NC(=O)c4cscn4)cc3C(=O)N2C)O1 returned DENV2 CPE rescue 29*, Ecoli rRNA inh 0, Cneo AK release 5, miR122 inh 21[16.7 µM] and E-selectin induc 0.
COc1cc2cc(CN(CCc3cccc(C)c3)C(=S)NCCCN(C)C)c(=O)[nH]c2cc1OC was read as DENV2 CPE rescue 10, Ecoli rRNA inh -38* and E-selectin induc -2.
`COC1=C/C(=C/c2c(N)n3cc(C)sc3nc2=O)C=CC1=O` gave DENV2 CPE rescue 1, Ecoli rRNA inh -11, Cneo AK release 73, miR122 inh -1 and E-selectin induc -1.
C[C@@H]1CN([C@@H](C)CO)C(=O)c2cc(-c3cncnc3)cnc2O[C@H]1CN(C)C(=O)CN1CCOCC1 was read as DENV2 CPE rescue -4, Ecoli rRNA inh 6, Cneo AK release 105*, miR122 inh -12[16.7 µM] and E-selectin induc 0.
